Test results reported in ChEMBL document CHEMBL1131219, “Inhibition of human alcohol dehydrogenases by formamides” (J Med Chem, 1998).

Assays:
[1] = molecular target: All-trans-retinol dehydrogenase [NAD(+)] ADH1B (Homo sapiens, UniProt P00325); test: Inhibition of human alcohol dehydrogenase beta 1 activity
Procedure, shortened: (§1)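 Purified human isozyme in 46 mM sodium phosphate with 0.25 mM EDTA, pH 7.0, 25 °C. The varied substrate (ethanol, acetaldehyde or cyclohexanone) was chosen per enzyme, with coenzyme fixed at 0.2 mM NADH or 2.0 mM NAD+. Inhibitor varied over at least a 3-fold range, 20–25 conditions in duplicate.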

Alcohol dehydrogenase 1C = Alcohol dehydrogenase 1C (Homo sapiens, UniProt P00326); test: Inhibition of human alcohol dehydrogenase gamma2 activity; procedure, shortened: as §1
[2] = molecular target: All-trans-retinol dehydrogenase [NAD(+)] ADH4 (Homo sapiens, UniProt P08319); test: Inhibition of human alcohol dehydrogenase pi activity; procedure, shortened: as §1
[3] = molecular target: T1, All-trans-retinol dehydrogenase [NAD(+)] ADH7 (Homo sapiens, UniProt P40394); test: Inhibition of human alcohol dehydrogenase sigma activity; procedure, shortened: as §1
Alcohol dehydrogenase = Alcohol dehydrogenase (Equus caballus, UniProt P00327+P00328); test: Inhibition of horse liver alcohol dehydrogenase activity
Alcohol dehydrogenase 1A = Alcohol dehydrogenase 1A (Homo sapiens, UniProt P07327); test: Inhibition of human alcohol dehydrogenase alpha activity
Procedure, shortened: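 Purified human α isozyme. Buffer was 46 mM sodium phosphate with 0.25 mM EDTA, pH 7.0, 25 °C; runs were also done in 33 mM phosphate/EDTA, pH 8.0. NADH 0.2 mM or NAD+ 2.0 mM held fixed. NADH change followed at 340 nm.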

[4] = molecular target: T1, All-trans-retinol dehydrogenase [NAD(+)] ADH7; test: Inhibitory activity against human alcohol dehydrogenase sigma.; procedure, shortened: as §1

Alcohol dehydrogenase 1A, sequence (P07327 whole entry): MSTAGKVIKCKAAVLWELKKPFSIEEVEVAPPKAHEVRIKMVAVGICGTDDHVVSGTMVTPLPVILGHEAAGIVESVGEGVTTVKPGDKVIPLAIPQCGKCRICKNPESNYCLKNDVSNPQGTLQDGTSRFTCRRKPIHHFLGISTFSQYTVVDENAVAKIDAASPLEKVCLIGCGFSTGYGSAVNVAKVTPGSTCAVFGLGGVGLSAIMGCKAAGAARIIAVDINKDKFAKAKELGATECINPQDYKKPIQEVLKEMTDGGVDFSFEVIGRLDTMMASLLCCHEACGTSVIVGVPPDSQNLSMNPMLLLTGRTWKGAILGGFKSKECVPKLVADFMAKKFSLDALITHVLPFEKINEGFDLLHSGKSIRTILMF
T1 sequence (P40394 whole entry): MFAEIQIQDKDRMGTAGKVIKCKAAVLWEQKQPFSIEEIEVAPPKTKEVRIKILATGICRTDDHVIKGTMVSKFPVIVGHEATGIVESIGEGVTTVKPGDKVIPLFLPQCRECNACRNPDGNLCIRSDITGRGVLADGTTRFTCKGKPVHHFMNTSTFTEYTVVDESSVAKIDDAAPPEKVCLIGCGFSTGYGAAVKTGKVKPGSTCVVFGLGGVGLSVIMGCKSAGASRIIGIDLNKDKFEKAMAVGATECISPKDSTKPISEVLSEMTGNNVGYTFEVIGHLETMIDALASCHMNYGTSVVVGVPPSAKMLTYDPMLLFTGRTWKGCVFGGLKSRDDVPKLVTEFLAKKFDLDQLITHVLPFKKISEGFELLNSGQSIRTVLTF
All-trans-retinol dehydrogenase [NAD(+)] ADH4, sequence (P08319 whole entry): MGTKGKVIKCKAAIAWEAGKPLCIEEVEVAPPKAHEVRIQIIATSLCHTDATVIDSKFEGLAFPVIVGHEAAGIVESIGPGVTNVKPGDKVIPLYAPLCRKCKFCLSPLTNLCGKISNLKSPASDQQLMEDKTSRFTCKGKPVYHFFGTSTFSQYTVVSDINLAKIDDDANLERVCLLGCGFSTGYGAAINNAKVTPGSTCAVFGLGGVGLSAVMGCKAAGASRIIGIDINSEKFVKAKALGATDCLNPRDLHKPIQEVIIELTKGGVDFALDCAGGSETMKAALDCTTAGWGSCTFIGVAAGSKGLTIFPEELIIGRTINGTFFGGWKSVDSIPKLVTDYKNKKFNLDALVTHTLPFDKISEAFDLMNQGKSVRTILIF
Alcohol dehydrogenase 1C, sequence (P00326 whole entry): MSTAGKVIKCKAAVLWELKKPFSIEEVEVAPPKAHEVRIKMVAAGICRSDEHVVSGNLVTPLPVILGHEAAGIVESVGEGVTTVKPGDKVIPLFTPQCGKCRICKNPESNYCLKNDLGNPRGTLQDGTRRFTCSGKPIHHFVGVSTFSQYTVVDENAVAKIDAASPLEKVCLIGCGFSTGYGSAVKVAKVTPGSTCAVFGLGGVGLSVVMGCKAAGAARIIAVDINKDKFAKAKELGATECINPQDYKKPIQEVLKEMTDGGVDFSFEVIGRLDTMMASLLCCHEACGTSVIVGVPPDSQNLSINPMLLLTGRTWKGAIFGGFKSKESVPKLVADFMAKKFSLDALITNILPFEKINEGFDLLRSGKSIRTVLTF
All-trans-retinol dehydrogenase [NAD(+)] ADH1B, sequence (P00325 whole entry): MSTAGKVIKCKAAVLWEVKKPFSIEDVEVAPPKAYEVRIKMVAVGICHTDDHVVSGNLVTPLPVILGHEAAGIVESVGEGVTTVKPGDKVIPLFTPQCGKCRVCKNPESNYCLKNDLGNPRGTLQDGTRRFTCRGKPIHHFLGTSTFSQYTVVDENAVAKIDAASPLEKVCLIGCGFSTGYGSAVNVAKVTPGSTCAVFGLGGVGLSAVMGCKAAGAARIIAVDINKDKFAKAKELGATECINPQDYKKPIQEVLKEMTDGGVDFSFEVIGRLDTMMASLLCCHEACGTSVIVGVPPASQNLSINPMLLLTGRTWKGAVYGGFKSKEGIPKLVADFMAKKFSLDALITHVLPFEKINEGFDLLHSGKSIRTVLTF

| SMILES | Ki [1] [µM] | Ki (Alcohol dehydrogenase 1C) [µM] | Ki [2] [µM] | Ki [3] [µM] | Ki (Alcohol dehydrogenase) [µM] | Ki (Alcohol dehydrogenase 1A) [µM] | Ki [4] [µM] |
| --- | --- | --- | --- | --- | --- | --- | --- |
| O=CNCC1CCCCC1 | 1 | 5.8 | 7.1 | 47 | 12 | 3.6 |  |
| O=CN(C1CCCCC1)C1CC1 | 250 | 120 |  | 640 | 440 | 5.9 |  |
| CCCN(C=O)C1CCCCC1 | 4000 | 160 |  |  | 5200 | 14 |  |
| O=CNC1CCCC1 | 7.3 | 13 | 150 | 28 | 7.6 | 3.9 |  |
| CC(C)NC=O | 19 | 15 | 1900 | 210 | 2.6 | 22 |  |
| O=CN(C1CCC1)C1CCC1 | 4900 | 19 | 280 | 1800 | 7200 | 1.8 |  |
| CCCNC=O | 5.5 | 120 | 300 | 21 | 10 | 5.6 |  |
| CC(C)CNC=O | 26 | 54 | 340 | 180 | 13 | 5.5 |  |
| CCCN(C=O)C1CCCC1 | 2800 | 21 | 191 | 1700 | 1900 | 4.5 |  |
| CC(C)N(C=O)C1CCCCC1 | 46 | 83 | 150 | 1300 | 470 | 24 |  |
| CCCCNC=O | 11 | 100 | 110 | 30 | 16 | 7.2 |  |
| CCN(C=O)C1CCCCC1 | 1500 | 33 |  |  | 1400 | 4.5 |  |
| O=CN(C1CCCC1)C1CC1 | 4600 | 4.6 | 96 | 930 | 110 | 0.88 |  |
| CN(C=O)C1CCCCC1 | 920 | 40 | 120 | 4900 | 600 | 5.5 |  |
| CCCCCCCN(C=O)C1CC1 | 1900 | 2.1 | 31 | 960 | 1100 | 1.9 |  |
| O=CN(C1CCCC1)C1CCCC1 | 1600 | 1000 |  |  | 2600 | 7.4 |  |
| CCCCCCC(C)NC=O (centres undefined) | 1.7 | 0.41 | 40 | 100 | 5.4 | 7 |  |
| O=CNC1CCC1 | 2.9 | 45 | 450 |  | 1.7 | 3.8 | 54 |
| O=CNC1CC1 | 6.4 | 700 | 5200 | 300 | 100 | 33 |  |
| O=CN(C1CCCC1)C1CCC1 [CYCLOBUTYL(CYCLOPENTYL)FORMAMIDE] | 10000 | 47 | 360 | 1100 | 8600 | 0.36 |  |
| O=CNC1CCCCC1 [CYCLOHEXYLFORMAMIDE] | 3.4 | 5.2 | 84 | 380 |  | 2.3 |  |
| CCCCCCCNC=O [HEPTYLFORMAMIDE] | 0.33 | 12 | 11 | 0.74 | 3 | 3.6 |  |
